The text below walks through data of ChEMBL document CHEMBL1123554, “Acetylenic nucleosides. 4. 1-beta-D-arabinofuranosyl-5-ethynylcytosine. Improved synthesis and evaluation of biochemical and antiviral properties” (1987).

In assay [1] the test system is Human alphaherpesvirus 1. Description: Antiviral activity against DNA polymerase mutant resistant to KOS(parental) was determined at a conc of 50 uM. It is filed as functional. The method, boiled down: (§1)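 HSV-infected HeLa BU cells seeded in 25-cm² flasks. The next day, virus was added at a multiplicity of 3–5 PFU/cell and allowed 1 h to adsorb. Virus was then removed and growth medium with or without drug was added. Cells were held at 37 °C for 24 h, then frozen at –70 °C until titration. Yield is expressed as PFU, % of untreated control.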

In assay [2] the test system is Human alphaherpesvirus 1. Description: Antiviral activity against DNA polymerase mutant resistant to PFA 1a (PFA) was determined at a conc of 50 uM. It is filed as functional. The method, boiled down: as §1
Assay [3] relates to Human alphaherpesvirus 1. Description: Antiviral activity against DNA polymerase mutant resistant to PFA 3b(PFA) was determined at a conc of 50 uM. The format is functional. In a few lines: as §1
Assay [4] relates to Human alphaherpesvirus 1. The experiment in a line: Antiviral activity against DNA polymerase mutant resistant to PFA 5a(PFA) was determined at a conc of 50 uM. It is filed as functional. The method, boiled down: as §1
Assay [5] has as its target Cytidine deaminase (Homo sapiens) (UniProt P32320). The experiment in a line: relative velocity was determined against deaminase purified from human acute myeloblastic leukemia cells.
The subject of the next assay is Human alphaherpesvirus 2. Description: Antiviral activity against HSV-2 (333)was determined at a conc of 50 uM. It is filed as functional. The method, boiled down: as §1
Assay [6] has as its system Human alphaherpesvirus 1. Description: Antiviral activity against DNA polymerase mutant resistant to KOS(parental) was determined at a conc of 100 uM. It is filed as functional. In a few lines:
as §1

Assay [7] has as its system Human alphaherpesvirus 1. Description: Antiviral activity against DNA polymerase mutant resistant to PFA 1a (PFA) was determined at a conc of 100 uM. The format is functional. In a few lines: as §1
Assay [8] concerns Human alphaherpesvirus 1. The experiment in a line: Antiviral activity against DNA polymerase mutant resistant to PFA 3b(PFA) was determined at a conc of 100 uM. The format is functional. The method, boiled down:
as §1

Assay [9] has as its system Human alphaherpesvirus 1. Description: Antiviral activity against DNA polymerase mutant resistant to PFA 5a(PFA) was determined at a conc of 100 uM. The format is functional. In a few lines:
as §1

Assay [10] has as its system Human alphaherpesvirus 1. Description: Antiviral activity against HSV-1 kinase mutant resistant to SCS(parental) was determined at a conc of 100 uM. The format is functional. The method, boiled down:
as §1

For assay [11], the system named is Human alphaherpesvirus 1. Description: Antiviral activity against HSV-1 kinase mutant resistant to Tr7(ACV) was determined at a conc of 100 uM. It is filed as functional. The method, boiled down: as §1
The test system of assay [12] is Human alphaherpesvirus 1. Description: Antiviral activity against HSV-1 kinase mutant resistant to B3(BVdU) was determined at a conc of 50 uM. It is filed as functional. In a few lines:
as §1

Assay [13] concerns Human alphaherpesvirus 1. Description: Antiviral activity against HSV-1 kinase mutant resistant to S1(ACV) was determined at a conc of 50 uM. The format is functional. The method, boiled down:
as §1

The subject of assay [14] is Human alphaherpesvirus 1. The experiment in a line: Antiviral activity against HSV-1 kinase mutant resistant to SCS(parental) was determined at a conc of 50 uM. It is filed as functional. The method, boiled down: as §1
Assay [15] deals with Human alphaherpesvirus 1. Description: Antiviral activity against HSV-1 kinase mutant resistant to Tr7(ACV) was determined at a conc of 50 uM. The format is functional. In a few lines: as §1
For assay [16], the system named is Human alphaherpesvirus 1. Description: Antiviral activity against HSV-1 kinase mutant resistant to B3(BVdU) was determined at a conc of 100 uM. The format is functional. The method, boiled down: as §1
The test system of assay [17] is Human alphaherpesvirus 1. The experiment in a line: Antiviral activity against HSV-1 kinase mutant resistant to S1(ACV) was determined at a conc of 100 uM. The format is functional. In a few lines:
as §1

Assay [18] deals with Cytidine deaminase (Homo sapiens) (UniProt P32320). Description: Relative velocity was determined against deaminase purified from human acute myeloblastic leukemia cells.
Assay [19] has as its system Thymidine kinase (Human herpesvirus 2). Description: Phosphorylating activity of viral HSV -2 (333) induced thymidine kinase relative to dThdK was determined. The settings on record: Human alphaherpesvirus 2.
For assay [20], the system named is Human alphaherpesvirus 1. The experiment in a line: Antiviral activity against HSV-1 kinase mutant resistant to B3(BVdU) was determined at a conc of 30 uM. The format is functional. The method, boiled down: as §1
Assay [21] relates to Human alphaherpesvirus 1. Description: Antiviral activity against HSV-1 kinase mutant resistant to SCS(parental) was determined at a conc of 30 uM. It is filed as functional. The method, boiled down:
as §1

Assay [22] relates to Human alphaherpesvirus 1. Description: Antiviral activity against HSV-1 kinase mutant resistant to Tr7(ACV) was determined at a conc of 30 uM. The format is functional. The method, boiled down:
as §1

Sequence of Cytidine deaminase (Homo sapiens) (P32320 whole entry, looked up): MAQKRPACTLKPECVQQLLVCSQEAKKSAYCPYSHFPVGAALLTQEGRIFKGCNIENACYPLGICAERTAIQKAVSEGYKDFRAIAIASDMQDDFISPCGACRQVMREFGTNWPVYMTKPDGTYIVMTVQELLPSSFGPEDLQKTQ

For the molecule `O=C(O)P(=O)(O)O` [FOSCARNET], the Control in the assay with Human alphaherpesvirus 1 [1] stood at 2.9%; in the assay with Human alphaherpesvirus 1 [2] it was 37%; in the assay with Human alphaherpesvirus 1 [3], 24%; in the assay on Human alphaherpesvirus 1 [4], 63%.
In assay [5], `Nc1ccn([C@H]2C[C@H](O)[C@@H](CO)O2)c(=O)n1` came in with a Relative velocity of 1.
Consider `C#Cc1cn(C2O[C@H](CO)[C@@H](O)[C@@H]2O)c(=O)nc1N` (stereo not given in full), for which the Control with Human alphaherpesvirus 2 is reported as 0.28%; in the assay on Human alphaherpesvirus 1 [6] it was 0.06%; in the assay on Human alphaherpesvirus 1 [1], 0.06%; in the assay with Human alphaherpesvirus 1 [7], 0.04%; in the assay on Human alphaherpesvirus 1 [2] it was 0.54%; in the assay with Human alphaherpesvirus 1 [8] it was 0.04%. The Control with Human alphaherpesvirus 1 [3] amounted to 0.36%; in the assay on Human alphaherpesvirus 1 [9] it was 0.1%; in the assay on Human alphaherpesvirus 1 [10], 0.12%; in the assay with Human alphaherpesvirus 1 [11], 0.12%; in the assay with Human alphaherpesvirus 1 [4], 0%; in the assay with Human alphaherpesvirus 1 [12], 0.04%. Further, the Control in the assay with Human alphaherpesvirus 1 [13] came out at 70%; in the assay with Human alphaherpesvirus 1 [14], 0.38%; in the assay with Human alphaherpesvirus 1 [15] it was 4.7%; in the assay on Human alphaherpesvirus 1 [16], 0.06%; in the assay on Human alphaherpesvirus 1 [17] it was 59%. Further, the figures for the Relative velocity in [18] and in assay [19] were 0.02 and 30%, respectively.
In the case of `O=c1[nH]c(=O)n([C@H]2C[C@H](O)[C@@H](CO)O2)cc1/C=C/Br` [BRIVUDINE], the Control is given as 52% with Human alphaherpesvirus 1 [20], 0.4% with Human alphaherpesvirus 1 [21] and 0.8% in the assay with Human alphaherpesvirus 1 [22].
Take `Nc1nc2c(ncn2COCCO)c(=O)[nH]1` [ACYCLOVIR]: the Control with Human alphaherpesvirus 1 [1] is on record as 3%; with Human alphaherpesvirus 1 [2], 37%; in the assay with Human alphaherpesvirus 1 [3], 63%; in the assay on Human alphaherpesvirus 1 [4], 21%; in the assay with Human alphaherpesvirus 1 [12] it was 0.3%; with Human alphaherpesvirus 1 [13], 18%. The Control in the assay with Human alphaherpesvirus 1 [14] was 0.2%; in the assay with Human alphaherpesvirus 1 [15] it was 10%.
